# Published values gathered from unrelated publications.
# Compare with care: the assays were run in different laboratories.
# Target: Phosphatidylinositol 4-kinase beta (PI4KB, Homo sapiens, UniProt Q9UBF8)
test,setting,remaining binding,Compound
"cell-free assay, competition with immobilised ligand",0.1 µM,100%,Nc1c(C(=O)NCc2ccc(C(=O)NCCCC3CCCCC3)cc2)cnn1-c1ccccc1
binding,1 µM,100%,CN(c1nccc(-c2cnn3ncccc23)n1)C1CC1
"cell-free assay, competition with immobilised ligand",1 µM,100%,c1ccc(N2CCN(Cc3nc4ccccc4[nH]3)CC2)nc1
"binding, competition with immobilised ligand",1 µM,13%,COc1cnc(Nc2cccc(S(N)(=O)=O)c2)nc1N1CCN(c2ccccc2)C(=O)C1
"binding, competition with immobilised ligand",1 µM,100%,C=CC(=O)N1CCC(C(=O)NCC(=O)N2CCN(c3nc(-c4cnc(N)nc4C(F)F)nc(N4CCOCC4)n3)CC2)CC1
"cell-free assay, competition with immobilised ligand",1 µM,94%,FC(F)(F)c1ccc2c(c1)nc(-c1cccnc1)n2C1CC1
"binding, competition with immobilised ligand",1 µM,92%,O=C(NCC1CCOCC1)c1n[nH]cc1NC(=O)c1c(F)cccc1F
"binding, competition with immobilised ligand",1 µM,96%,CNC(=O)[C@@H]1CC[C@@H](n2c(-c3ccc4cnccc4c3)nc3ccc(C(=O)NCc4cccc(C(N)=O)c4)cc32)C1
"binding, competition with immobilised ligand",1 µM,45%,O=C(NCCCN1CCOCC1)c1ccc(Nc2nccc(-c3cc4ccccc4s3)n2)cc1
"cell-free assay, competition with immobilised ligand",1 µM,73%,CSc1cccnc1N1CCN(Cc2nc3ccccc3[nH]2)CC1
binding,1 µM,80%,N[C@@H]1CCN(c2nccc(-c3cnn4ncccc34)n2)C1
"binding, competition with immobilised ligand",1 µM,100%,O=C(NCCCN1CCOCC1)c1ccc(Nc2ncc(Cl)c(-c3ccc(Cl)s3)n2)cc1
binding,1 µM,19%,C[C@H]1CCN(c2nccc(-c3cnn4ncccc34)n2)C1
"cell-free assay, competition with immobilised ligand",1 µM,82%,CNCc1ccccc1-c1csc([C@@H](C)Nc2nc(C)nc3cc(OC)c(OC)cc23)c1
binding,1 µM,58%,CN(C)c1nccc(-c2cnn3ncccc23)n1
"binding, competition with immobilised ligand",0.1 µM,42%,C[C@@H](c1ccc(-n2cnc3c(N)ncnc32)cc1)N1CCc2nn(C)c(Cc3ccccc3)c2C1=O
binding,1 µM,100%,CN(C)c1ncc(F)c(-c2cnn3ncccc23)n1
"binding, competition with immobilised ligand",1 µM,100%,O=C(c1ccc(Nc2ncc(Cl)c(-c3ccc(Cl)s3)n2)cc1)N1CCC(N2CCCC2)CC1
binding,1 µM,89%,F[C@@H]1CCN(c2nccc(-c3cnn4ncccc34)n2)C1
"cell-free assay, competition with immobilised ligand",5 µM,25%,COc1ncc2cc3ccccc3nc2c1C#N
binding,1 µM,100%,CN(CCCC(F)(F)F)c1nccc(-c2cnn3ncccc23)n1
"cell-free assay, competition with immobilised ligand",1 µM,100%,CC(=O)C1=C(C)N(c2cccc(C(F)(F)F)c2)C(=O)N[C@@H]1c1ccc(C#N)nc1
